# The source made the active and inactive calls. The rule behind the calls is not given here.
# Columns and labels:
# [1] = system: PC-12; assay: Induction of autophagy in rat PC12 cells after 48 hrs by MDC staining-based flow cytometric method; type: functional, cell-based
# How it was run: (§1)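 PC12 cells were treated for 48 h and then stained with 0.5 mM monodansylcadaverine for 30 min at 37 °C. Trypsinized cells were pooled with floating cells and resuspended in PBS/1% FBS. 10000 cells were read by flow cytometry in the FITC channel after gating out debris. MDC staining is expressed relative to vehicle.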
# [2] = system: PC-12; assay: Neuroprotective activity against etoposide-induced apoptosis in rat PC12 cells assessed as cell viability at 0.1 uM pretreated for 4 hrs followed by etoposide challenge measured after 48 hrs by PrestoBlue assay relative to control; type: functional; details: read-out: Activity
# How it was run: (§2)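 PC12 cells were plated at 50000/well on collagen-coated plates and left overnight. They were pretreated 4 h with compound, then given 15 μg/mL etoposide. Viability was read at 48 h by PrestoBlue (ex 560/em 590 nm). n = 3, mean ± SEM, as % viability.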
# [3] = system: IMR90-c4; assay: Neuroprotective activity against etoposide-induced apoptosis in human IMR90-c4 cells assessed as increase in cell viability at 3 to 30 uM pretreated for 4 hrs followed by etoposide challenge measured after 36 hrs by PrestoBlue assay; type: functional, cell-based
# How it was run: (§3)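 IMR90-c4 iPSC-derived neurons were plated at 16000 cells/well on poly-D-lysine/laminin and matured. They were pretreated 4 h with compound, then given 15 μg/mL etoposide. Viability was read at 36 h by PrestoBlue fluorescence (ex 560/em 590 nm).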
# [4] = system: PC-12; assay: Induction of autophagy in rat PC12 cells assessed as increase in beclin 1 expression after 24 hrs by Western blot method; type: functional, cell-based
# How it was run: (§4)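 PC12 lysates were taken after 24 h of compound treatment. 50 μg protein was run on 10% SDS gel and transferred to nitrocellulose. Blots were blocked in 5% BSA, probed overnight at 4 °C with beclin 1 (1:2000) and actin (1:5000), then HRP secondary. Chemiluminescence was quantified by densitometry.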
# [5] = system: PC-12; assay: Neuroprotective activity against etoposide-induced apoptosis in rat PC12 cells assessed as cell viability at 3 uM pretreated for 4 hrs followed by etoposide challenge measured after 48 hrs by PrestoBlue assay (reference value: 52.13 +/- 1.13%); type: functional; details: read-out: Activity; how it was run: as §2
# [6] = system: PC-12; assay: Neuroprotective activity against etoposide-induced apoptosis in rat PC12 cells assessed as increase in Bcl2/Bax ratio at 3 uM pretreated for 4 hrs followed by etoposide challenge measured after 48 hrs by Western blot method; type: functional, cell-based
# How it was run: (§5)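 PC12 cells were pretreated 4 h with compound before etoposide and lysed after 24 or 48 h. 50 μg protein was run on 10% SDS gel and blotted. Probes were Bcl-2 (1:1000), Bax (1:500) and actin, with HRP chemiluminescence and densitometric Bcl-2/Bax ratio. n = 2, mean ± SEM.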
# [7] = system: PC-12; assay: Induction of autophagy in rat PC12 cells at 3 uM after 48 hrs by MDC staining-based flow cytometric method relative to control; type: functional; how it was run: as §1
# [8] = Neuroprotective activity against etoposide-induced apoptosis in human IMR90-c4 cells assessed as increase in cell viability at 3 uM pretreated for 4 hrs followed by etoposide challenge measured after 36 hrs by PrestoBlue assay relative to control; type: functional; how it was run: as §3
# [9] = system: PC-12; assay: Neuroprotective activity against etoposide-induced apoptosis in rat PC12 cells assessed as cell viability at 0.3 uM pretreated for 4 hrs followed by etoposide challenge measured after 48 hrs by PrestoBlue assay relative to control; type: functional; details: read-out: Activity; how it was run: as §2
# [10] = system: PC-12; assay: Neuroprotective activity against etoposide-induced apoptosis in rat PC12 cells assessed as increase in cell viability at 0.1 uM pretreated for 4 hrs followed by etoposide challenge measured after 48 hrs by PrestoBlue assay relative to control; type: functional, cell-based; how it was run: as §2
# [11] = target: T1, Glutamate [NMDA] receptor (Homo sapiens) (UniProt Q05586+Q12879+Q13224+O15399+O60391+Q14957+Q8TCU5); assay: Antagonist activity at NMDA receptor in human IMR90-c4 cells assessed as decrease in NMDA-mediated reduction in cell viability at 30 uM by PrestoBlue assay; type: cell-based
# How it was run: (§6)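 IMR90-c4 iPSCs differentiated to neurons (NSC, NPC, then 21 days maturation on poly-D-lysine/laminin). Neurons challenged with 500 μM NMDA. Viability read with PrestoBlue. n = 1 with 4 technical replicates, mean ± SEM.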
# [12] = Neuroprotective activity against etoposide-induced apoptosis in human IMR90-c4 cells assessed as cell viability at 3 uM pretreated for 4 hrs followed by etoposide challenge measured after 36 hrs by PrestoBlue assay relative to control; type: functional; details: read-out: Activity; how it was run: as §3
# [13] = system: PC-12; assay: Neuroprotective activity against etoposide-induced apoptosis in rat PC12 cells assessed as increase in Bcl2/Bax ratio at 3 uM pretreated for 4 hrs followed by etoposide challenge measured after 24 hrs by Western blot method; type: functional; how it was run: as §5
# [14] = system: PC-12; assay: Neuroprotective activity in rat PC12 cells assessed as decrease in H2O2-induced reactive oxygen species generation at 10 uM by CellROX/DAPI-blue staining-based fluorescence microscopic method; type: functional, cell-based
# How it was run: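 PC12 cells were grown in RPMI with 10% horse serum and 5% FBS on collagen-coated plates. ROS was induced with H2O2 and cells exposed to compound. Staining used CellROX green plus DAPI, imaged by fluorescence microscopy at 40×.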
# [15] = system: PC-12; assay: Neuroprotective activity against H2O2-induced apoptosis in rat PC12 cells assessed as increase in cell viability at 1 to 30 uM after 4 hrs by PrestoBlue assay; type: functional, cell-based
# How it was run: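 PC12 cells were exposed to 400 μM H2O2 with compounds at 1–30 μM. Viability was measured after 4 h with PrestoBlue.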
# [16] = system: PC-12; assay: Induction of autophagy in rat PC12 cells assessed as increase in beclin 1 expression at 3 uM after 24 hrs by Western blot method relative to control; type: functional; how it was run: as §4
# [17] = system: SH-SY5Y; assay: Neuroprotective activity against etoposide-induced apoptosis in human SH-SY5Y cells assessed as cell viability at 3 uM pretreated for 4 hrs followed by etoposide challenge measured after 12 to 48 hrs by PrestoBlue assay relative to control; type: functional; details: read-out: Activity
# How it was run: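 SH-SY5Y cells were plated at 50000/well and left overnight at 37 °C, 5% CO2. They were pretreated 4 h with compound, then given etoposide; methods give 5 μg/mL read at 48 h, while the legend states 5 μM for 12 h. PrestoBlue fluorescence (ex 560/em 590 nm).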
# [18] = target: T1, Glutamate [NMDA] receptor (Homo sapiens); assay: Antagonist activity at NMDA receptor in human IMR90-c4 cells assessed as decrease in NMDA-mediated reduction in cell viability at 0.1 to 10 uM by PrestoBlue assay; type: cell-based; how it was run: as §6
# [19] = system: PC-12; assay: Induction of autophagy in rat PC12 cells at 10 uM after 48 hrs by MDC staining-based flow cytometric method relative to control; type: functional; how it was run: as §1
# [20] = target: T1, Glutamate [NMDA] receptor (Homo sapiens); assay: Antagonist activity at NMDA receptor in human IMR90-c4 cells assessed as decrease in NMDA-mediated reduction in cell viability at 0.1 to 30 uM by PrestoBlue assay; type: cell-based
# How it was run: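 Neurons differentiated from IMR90-c4 iPSCs over roughly 21 days, then challenged with 500 μM NMDA. Viability was read with PrestoBlue. n = 1 with 4 technical replicates; % viability given as mean ± SEM.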
# [21] = system: IMR-90; assay: Neuroprotective activity against etoposide-induced apoptosis in human IMR90-c4 cells assessed as increase in cell viability at 0.1 uM pretreated for 4 hrs followed by etoposide challenge measured after 36 hrs by PrestoBlue assay relative to control; type: functional; how it was run: as §3
# [22] = system: PC-12; assay: Neuroprotective activity against etoposide-induced apoptosis in rat PC12 cells assessed as increase in Bcl2/Bax ratio at 0.1 uM pretreated for 4 hrs followed by etoposide challenge measured after 24 hrs by Western blot method; type: functional; how it was run: as §5
# [23] = system: PC-12; assay: Neuroprotective activity against etoposide-induced apoptosis in rat PC12 cells assessed as increase in Bcl2/Bax ratio at 0.1 uM pretreated for 4 hrs followed by etoposide challenge measured after 48 hrs by Western blot method; type: functional, cell-based; how it was run: as §5
# [24] = system: PC-12; assay: Induction of autophagy in rat PC12 cells assessed as increase in beclin 1 expression at 0.1 uM after 24 hrs by Western blot method relative to control; type: functional; how it was run: as §4
# [25] = system: IMR90-c4; assay: Neuroprotective activity against etoposide-induced apoptosis in human IMR90-c4 cells assessed as increase in cell viability at 0.1 to 3 uM pretreated for 4 hrs followed by etoposide challenge measured after 36 hrs by PrestoBlue assay; type: functional, cell-based; how it was run: as §3
# [26] = system: IMR90-c4; assay: Neuroprotective activity against etoposide-induced apoptosis in human IMR90-c4 cells assessed as increase in cell viability at 10 to 30 uM pretreated for 4 hrs followed by etoposide challenge measured after 36 hrs by PrestoBlue assay; type: functional, cell-based
# How it was run: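 Neurons derived from IMR90-c4 iPSCs were seeded at 16000 cells/well on poly-D-lysine/laminin and matured at 37 °C, 5% CO2. Compound pretreatment lasted 4 h before 15 μg/mL etoposide. PrestoBlue fluorescence (ex 560/em 590 nm) was read after 36 h.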
# [27] = system: PC-12; assay: Induction of autophagy in rat PC12 cells assessed as increase in beclin 1 expression at 10 uM after 24 hrs by Western blot method relative to control; type: functional; how it was run: as §4
compound,measurement,setting,value
CCOC(=O)Nc1ccc(NCc2ccc(OC(F)(F)F)cc2)nc1N,Activity,[1],Dose-dependent effect
same,viability at 0.1 µM,[2],77%
same,Activity,[3],Active
same,Activity,[4],Dose-dependent effect
same,viability at 3 µM,[5],80.6%
same,Activity,[6],inactive
CCOC(=O)Nc1cnc(NCc2ccc(F)cc2)cc1C,viability at 3 µM,[5],53.8%
CCOC(=O)Nc1ccc(NCCc2ccc(F)cc2)nc1N,viability at 3 µM,[5],59.3%
CCOC(=O)Nc1ccc(NCc2ccc(C(F)(F)F)nc2)nc1N,viability at 0.1 µM,[2],74%
same,viability at 3 µM,[5],81.6%
CCOC(=O)Nc1ccc(NCc2ccc(SC(F)(F)F)cc2)nc1N,Activity,[1],Dose-dependent effect
same,fold change (FC),[7],8
same,Activity,[8],71%
same,viability at 0.3 µM,[9],93%
same,Activity,[10],Active
same,Activity,[6],inactive
CCOC(=O)Nc1ccc(NCc2ccccc2)nc1,viability at 3 µM,[5],67.5%
CCCCCCOC(=O)Nc1ccc(NCc2ccc(F)cc2)nc1N,viability at 3 µM,[5],78.5%
CCOC(=O)Nc1ccc(NCc2ccc(F)cc2)nc1N [FLUPIRTINE],fold change (FC),[7],2
same,inhibition,[11],Active
same,viability at 3 µM,[12],70%
same,Activity,[13],68%
same,Activity,[3],Active
same,Activity,[14],Active
same,Activity,[15],Active
same,Activity,[16],32%
same,viability at 3 µM,[5],79.5%
same,Activity,[6],inactive
same,viability at 3 µM,[17],69%
same,inhibition,[18],inactive
same,fold change (FC),[19],8
CCOC(=O)Nc1ccc(NCc2ccccc2C(F)(F)F)nc1N,viability at 3 µM,[5],82.8%
CCOC(=O)Nc1ccc(NCc2ccc(C)cc2)nc1N,viability at 3 µM,[5],136%
Nc1nc(NCc2ccc(F)cc2)ccc1NC(=O)OCc1ccccc1,fold change (FC),[7],3
same,Activity,[8],79%
same,Activity,[3],Active
same,Activity,[14],inactive
same,Activity,[15],inactive
same,inhibition,[20],inactive
same,viability at 3 µM,[5],81.2%
same,Activity,[10],Active
same,Activity,[6],Active
CCOC(=O)Nc1ccc(NCc2ccc(C)cc2)nc1,viability at 3 µM,[5],64.3%
C=CCOC(=O)Nc1ccc(NCc2ccc(F)cc2)nc1N,fold change (FC),[7],2
same,Activity,[13],150%
same,Activity,[14],inactive
same,Activity,[15],inactive
same,inhibition,[20],inactive
same,viability at 3 µM,[5],84.9%
same,Activity,[6],inactive
CCOC(=O)Nc1ccc(OCc2ccc(C(F)(F)F)cc2)nc1N,viability at 3 µM,[12],65%
same,Activity,[4],Dose-dependent effect
same,Activity,[6],inactive
CCOC(=O)Nc1ccc(NCc2ccc(C(F)(F)F)cc2)nc1N,Activity,[1],Dose-dependent effect
same,Activity,[13],232%
same,viability at 0.1 µM,[2],84%
same,Activity,[15],inactive
same,Activity,[21],75 - 76%
same,Activity,[4],Dose-dependent effect
same,Activity,[22],159%
same,inhibition,[20],inactive
same,viability at 3 µM,[5],68.4%
same,Activity,[23],inactive
same,Activity,[6],inactive
same,Activity,[24],18%
same,Activity,[25],Active
CCCOC(=O)Nc1ccc(NCc2ccc(F)cc2)nc1N,viability at 3 µM,[5],46.7%
CCOC(=O)Nc1ccc(NCc2ccc(F)cc2)cc1N [EZOGABINE],fold change (FC),[7],2
same,inhibition,[11],Active
same,Activity,[13],64%
same,Activity,[14],Active
same,Activity,[15],Active
same,Activity,[26],Active
same,Activity,[6],inactive
same,inhibition,[18],inactive
CCOC(=O)Nc1ccc(NCc2ccc(Cl)cc2)nc1N,Activity,[1],Dose-dependent effect
same,fold change (FC),[7],>5
same,Activity,[13],inactive
same,Activity,[15],inactive
same,inhibition,[20],inactive
same,Activity,[16],-20%
same,viability at 3 µM,[5],64.3%
same,Activity,[6],inactive
same,fold change (FC),[19],>12
same,Activity,[27],104%
Nc1nc(NCc2ccc(F)cc2)ccc1NC(=O)OCCCl,viability at 3 µM,[5],53.9%
